Source: ChEMBL document CHEMBL4017487, “Design and Synthesis of γ- and δ-Lactam M1 Positive Allosteric Modulators (PAMs): Convulsion and Cholinergic Toxicity of an M1-Selective PAM with Weak Agonist Activity” (J Med Chem, 2017)

Assays:
[1] = target: T1, Muscarinic acetylcholine receptor M1 (Homo sapiens, UniProt P11229); assay: Ratio of positive allosteric modulation of human muscarinic acetylcholine receptor M1 expressed in CHO cells assessed as increase in acetylcholine-induced beta-arrestin recruitment by measuring functional co-operativity with acetylcholine to Kb for human muscarinic acetylcholine receptor M1 expressed in CHO cells assessed as increase in beta-arrestin recruitment; format: ADME, cell-based
T1 sequence (P11229 whole entry): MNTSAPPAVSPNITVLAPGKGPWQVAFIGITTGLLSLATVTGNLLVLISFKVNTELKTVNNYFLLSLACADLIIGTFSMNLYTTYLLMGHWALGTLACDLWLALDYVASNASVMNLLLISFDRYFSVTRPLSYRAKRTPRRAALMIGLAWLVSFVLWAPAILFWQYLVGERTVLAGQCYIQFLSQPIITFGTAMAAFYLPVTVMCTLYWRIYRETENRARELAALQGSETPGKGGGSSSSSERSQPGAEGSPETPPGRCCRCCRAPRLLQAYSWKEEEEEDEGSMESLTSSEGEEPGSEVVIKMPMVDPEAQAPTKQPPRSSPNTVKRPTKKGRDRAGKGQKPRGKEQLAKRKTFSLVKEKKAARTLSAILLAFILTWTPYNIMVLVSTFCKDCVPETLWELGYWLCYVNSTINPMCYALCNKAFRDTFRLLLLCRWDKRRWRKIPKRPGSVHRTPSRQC

Canis familiaris [2] = assay: Toxicity in dog assessed as ataxia at 15 mg/kg, po administered as single dose using spray dried dispersion formulation after 0.8 hrs; format: organism-based, Canis lupus familiaris; conditions: in vivo
How it was run: (§1)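 Dog single oral dose escalation: 1/sex at 5 mg/kg for each formulation; 1 female at 15 mg/kg. Spray-dried dispersion: 23% drug loading with 0.5% methylcellulose and 100 mM citrate buffer. Clinical signs timed in approximate hours postdose; unbound plasma Cmax.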

[3] = Ratio of unbound AUC in iv or po dosed mouse brain to plasma; format: ADME, organism-based
[4] = Oral bioavailability in dog at 0.5 mg/kg administered as single dose; format: ADME, organism-based, Canis lupus familiaris; conditions: in vivo
[5] = target: T1, Muscarinic acetylcholine receptor M1; assay: Activity at human muscarinic acetylcholine receptor M1 expressed in CHO cells assessed as increase in acetylcholine-induced calcium mobilization incubated for 10 mins by Fluo-8-AM dye based FLIPR assay; format: ADME, cell-based
How it was run: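 Calcium-mobilization potentiation assay read on a FLIPR plate reader in the presence of an EC20 concentration of ACh. EC50 is the geometric mean of at least three experiments.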

[6] = target: T2, Muscarinic acetylcholine receptor M2 (Homo sapiens, UniProt P08172); assay: Positive allosteric modulation of human muscarinic acetylcholine receptor M2 expressed in CHO cells assessed as increase in acetylcholine-induced cAMP accumulation up to 10 uM after 2 hrs by cAMP-Glo assay; format: cell-based
T2 sequence (P08172 whole entry): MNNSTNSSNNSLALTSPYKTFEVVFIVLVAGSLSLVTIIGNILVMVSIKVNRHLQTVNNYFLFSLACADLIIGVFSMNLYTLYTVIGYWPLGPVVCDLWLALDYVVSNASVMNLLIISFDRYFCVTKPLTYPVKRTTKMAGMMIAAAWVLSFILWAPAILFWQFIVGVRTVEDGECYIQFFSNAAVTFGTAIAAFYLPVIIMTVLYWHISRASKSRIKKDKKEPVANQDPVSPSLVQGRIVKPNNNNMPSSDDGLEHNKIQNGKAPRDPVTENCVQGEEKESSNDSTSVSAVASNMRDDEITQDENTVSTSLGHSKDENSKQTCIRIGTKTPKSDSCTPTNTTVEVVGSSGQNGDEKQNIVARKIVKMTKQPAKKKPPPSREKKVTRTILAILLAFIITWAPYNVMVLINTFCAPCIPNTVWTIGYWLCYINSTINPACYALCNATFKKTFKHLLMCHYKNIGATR
How it was run: (§2)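 Recombinant functional human M2–M5 assays, each run in agonist and PAM modes at concentrations up to 10 μM.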

Canis familiaris [7] = assay: Unbound AUC (0 to 24 hrs) in dog plasma at 5 mg/kg, po administered as single dose using hydroxypropyl cellulose/docusate sodium formulation; format: ADME, organism-based, Canis lupus familiaris; conditions: in vivo
How it was run: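 Dogs given a single oral 5 mg/kg dose as a nanosuspension (hydroxypropyl cellulose SL, 0.05% docusate sodium in purified water), 1/sex. Unbound plasma Cmax and AUC determined, with clinical signs monitored at approximate hours postdose.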

Canis familiaris [8] = assay: Cholinergic toxicity in dog assessed as soft stool at 5 mg/kg, po administered as single dose using spray dried dispersion formulation after 1.5 hrs; format: organism-based, Canis lupus familiaris; conditions: in vivo; how it was run: as §1
[9] = target: T3, Muscarinic acetylcholine receptor M5 (Homo sapiens, UniProt P08912); assay: Positive allosteric modulation of human muscarinic acetylcholine receptor M5 expressed in CHO cells assessed as increase in acetylcholine-induced calcium mobilization up to 10 uM preincubated for 10 mins followed by acetylcholine addition by Fluo-8-AM dye based FLIPR assay; format: cell-based; how it was run: as §2
T3 sequence (P08912 whole entry): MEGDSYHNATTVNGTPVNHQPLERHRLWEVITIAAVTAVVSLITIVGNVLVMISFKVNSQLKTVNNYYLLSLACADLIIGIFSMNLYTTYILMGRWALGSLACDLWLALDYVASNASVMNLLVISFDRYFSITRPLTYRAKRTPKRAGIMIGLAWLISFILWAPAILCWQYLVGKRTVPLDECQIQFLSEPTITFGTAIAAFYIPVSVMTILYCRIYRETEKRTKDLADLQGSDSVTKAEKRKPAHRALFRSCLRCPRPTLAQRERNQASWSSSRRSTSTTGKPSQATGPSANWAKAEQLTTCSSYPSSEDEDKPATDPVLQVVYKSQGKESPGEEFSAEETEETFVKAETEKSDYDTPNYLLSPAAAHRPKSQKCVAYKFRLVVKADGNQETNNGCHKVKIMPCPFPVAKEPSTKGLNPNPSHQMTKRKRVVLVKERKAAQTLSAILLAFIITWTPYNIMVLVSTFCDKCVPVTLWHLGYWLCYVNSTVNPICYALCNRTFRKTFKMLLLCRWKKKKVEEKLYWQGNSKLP

[10] = Half life in dog at 0.5 mg/kg, po administered as single dose; format: ADME, organism-based, Canis lupus familiaris; conditions: in vivo
How it was run: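 Dog, single oral dose of 0.5 mg/kg as a suspension in 0.5% methylcellulose. Half-life taken after the oral dose.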

Rattus norvegicus = assay: Toxicity in rat assessed as unbound plasma concentration required for convulsions at 45 mg/kg, po administered as single dose after 1 to 6 hrs; format: organism-based; conditions: in vivo
Canis familiaris [11] = assay: Cholinergic toxicity in dog assessed as salivation at 15 mg/kg, po administered as single dose using spray dried dispersion formulation after 1 hr; format: organism-based, Canis lupus familiaris; conditions: in vivo; how it was run: as §1
Brain = assay: Unbound brain concentration in scopolamine-induced memory impairment Wistar rat model at 0.32 mg/kg, sc measured at 1.25 hrs post dose by LC-MS/MS analysis; conditions: in vivo

In the case of `Cc1cc2c(cc1Cc1ccc(-c3cocn3)cc1)C(=O)N([C@H]1CCOC[C@@H]1O)C2`, the Ratio [1] is reported as 100, the Activity (Canis familiaris [2]) is reported as “Toxic” and the Kp uu [3] is reported as 0.3. The bioavailability [4] was 65%, the KA [5] was 1.3 µM and the Activity [6] was “Not Active”. For the same compound, the fAUC (Canis familiaris [7]) was 3.37 µM·h, the Activity (Canis familiaris [8]) was “Toxic” and the Activity [9] was “Not Active”. The half-life [10] was 7.3 h, the Cp(f) (Rattus norvegicus) was 2310 nM and the Activity (Canis familiaris [11]) was “Toxic”. For the same compound, the “Drug uptake(free)” value (Brain) was 3.2 nM.
